Data set [1] in a line: In vitro metabolic stability in SD rat liver microsomes. The following applies: 1 μM, NADPH; for k obs (degradation rate constant): SD rat liver microsomes 0.1 mg/mL, parent compound 3 measured; for T1/2: apparent in vitro half-life; for T1/2 / CLint: SD rat liver microsomes; for CLint: intrinsic clearance.
Data set [2] can be described thus: Pharmacokinetic assay in rat. The following applies: male SD rats; for F (oral bioavailability): i.g. 20 mg/kg vs 3 i.v. 2 mg/kg, dose-normalized AUC(0-t).
The nature of data set [3]: Water solubility analysis. The format is physicochemical. The following applies: pH 7.4, room temperature. In outline:
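Excess test compound in water buffered to pH 7.4 with K2HPO4 phosphate, sonicated with stirring for 1 h at room temperature, then filtered. Supernatant analysed by HPLC on a C18 column (70% MeCN/30% water, 1.0 mL/min, UV 320 nm). Saturated concentration taken from peak area against a five-point (five-fold step) standard curve in MeCN, diluted from an acetonitrile stock.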

For data set [4] the following is noted: rat, microsomes.
For data set [5] the following is noted: cited from earlier work.
In another data set the test system is HIV-1. The note with it: previous studies, cited from earlier work; for EC50: anti-HIV potency; for TI: therapeutic index.
A short description of the next data set: in vitro. The following applies: Sprague-Dawley, rat, microsomes, pH 7.4.
For data set [6] the following is noted: cited from earlier work. This is another data set of the same source.
Where [7] appears, read: i.g. 20 mg/kg in 10% PEG400, parent 3 measured.
Where [8] appears, read: i.g. 20 mg/kg in 10% PEG400, plasma parent compound 3 measured.

“And” between values parts separate entries of the source, which are not always exact repeats. Identical values can stand only once. Like-named read-outs stand apart in the source and are kept apart here.

What is called Cmax is the highest concentration seen after dosing. A word on the Tmax: it is the time at which the peak concentration occurs. As a reminder, the Vd is a proportionality between amount in the body and measured concentration, not a real space. Turning to `Cc1c(COC(=O)C(N)CC(C)C)c(=O)oc2c3c(ccc12)OC(C)(C)[C@H](OC(=O)[C@@]12CCC(C)(C(=O)O1)C2(C)C)[C@@H]3OC(=O)[C@@]12CCC(C)(C(=O)O1)C2(C)C` (relative stereo) [Compound 12, [3′,4′-Di-O-(S) -camphanoyl-4-methyl-(+)-cis-kellactone-3-yl]methyl 2-amino-4-methyl-pentanoate], in data set [1], the “k obs (degradation rate constant)” value was 0.023, the T1/2 stood at 30.77 min and the CLint amounted to 230 µL/min/mg. Further, in data set [2] (setting [7]), the CL was determined as 0.433 ± 0.083 mL/min/kg, the maximum concentration (Cmax) was 529.0 ± 192.9 ng/mL, the “MRT(0-t)” value is 77.16 ± 5.1 min and the time of peak concentration (Tmax) turned out to be 30 min. In addition, the volume of distribution (Vd) in data set [2] (setting [7]) turned out to be 0.049 ± 0.020 L/kg. Besides, in data set [2] (setting [8]), the “AUC(0-t)” value is given as 775.6 ± 162.9 ng·L/mL. Further, the “F (oral bioavailability)” value in data set [2] is 15.8%.
In the case of `Cc1c(COC(=O)C(C)N)c(=O)oc2c3c(ccc12)OC(C)(C)[C@H](OC(=O)[C@@]12CCC(C)(C(=O)O1)C2(C)C)[C@@H]3OC(=O)[C@@]12CCC(C)(C(=O)O1)C2(C)C` (relative stereo) [Compound 10, [3′,4′-Di-O-(S)-camphanoyl-4-methyl-(+)-cis-kellactone-3-yl]methyl 2-aminopropanoate], the “systemic clearance (CL)” value in data set [2] (i.g. 20 mg/kg) was 16 mL/min/kg. Besides, in data set [2] (setting [7]), the CL amounted to 0.267 ± 0.12 mL/min/kg, the highest concentration (Cmax) amounted to 621.5 ± 79.67 ng/mL, the “MRT(0-t)” value came out at 107.6 ± 10.9 min and the time to peak (Tmax) worked out at 45 min. Also, in data set [2] (setting [7]), the Vd was 0.045 ± 0.017 L/kg. Also, in data set [2] (setting [8]), the “AUC(0-t)” value worked out at 1296.5 ± 437.6 ng·L/mL. In data set [2], the “F (oral bioavailability)” value was 26% and 25.7%. In data set [3], this compound displayed a Water solubility of 18 µg/mL. In data set [4], this compound registered a CLint of 140 µL/min/mg and a T1/2 of 49.26 min.
A word on the AUC: it is concentration integrated over time. Low readings indicate less exposure, high ones more exposure. Regarding `Cc1c(COC(=O)CCC(=O)O)c(=O)oc2c3c(ccc12)OC(C)(C)[C@H](OC(=O)[C@@]12CC[C@@](C)(C(=O)O1)C2(C)C)[C@@H]3OC(=O)[C@@]12CC[C@@](C)(C(=O)O1)C2(C)C` (relative stereo) [Compound 8, 4-Oxo-4-[(3′,4′-di-0-(S)-camphanoyl-4-methyl-(+)-cis-kellactone-3-yl)methoxy]butanok acid], the AUC in data set [2] (i.g. 20 mg/kg) was 588.9 ng·h/mL. In data set [2] (setting [7]), the CL turned out to be 0.567 ± 0.067 mL/min/kg, the highest concentration (Cmax) was 398.5 ± 29.00 ng/mL, the “MRT(0-t)” value was determined as 91.02 ± 12.4 min and the Tmax amounted to 30 min. Besides, in data set [2] (setting [7]), the volume of distribution (Vd) was determined as 0.102 ± 0.011 L/kg. Further, the “AUC(0-t)” value in data set [2] (setting [8]) is reported as 588.9 ± 72.06 ng·L/mL. In addition, the “F (oral bioavailability)” value in data set [2] turned out to be 12.4%. In addition, in data set [4], the CLint came out at 270 µL/min/mg and the T1/2 is given as 25.93 min.
With `Cc1c(COC(=O)C(N)C(C)C)c(=O)oc2c3c(ccc12)OC(C)(C)[C@H](OC(=O)[C@@]12CCC(C)(C(=O)O1)C2(C)C)[C@@H]3OC(=O)[C@@]12CCC(C)(C(=O)O1)C2(C)C` (relative stereo) [Compound 11, [3′,4′-Di-O-(S)-camphanoyl-4-methyl-(+)-cis-kellactone-3-yl]methyl 2-amino-3-methyl-butanoate], in data set [1], the “k obs (degradation rate constant)” value stood at 0.023, the T1/2 was found to be 30.09 min and the CLint was found to be 230 µL/min/mg.
The term EC50 denotes the midpoint of the concentration-response curve. Regarding `Cc1c(CO)c(=O)oc2c3c(ccc12)OC(C)(C)[C@H](OC(=O)C12CCC(C)(C(=O)O1)C2(C)C)[C@@H]3OC(=O)C12CCC(C)(C(=O)O1)C2(C)C` (stereo partly shown) [Compound 3, 3-hydroxymethyl-4-methyl-DCK], in data set [1], the “k obs (degradation rate constant)” value is 0.039, the T1/2 stood at 17.92 min and the CLint came out at 390 µL/min/mg. In addition, the “bioavailability (F)” value in data set [5] (in rat, previous studies) was 15%. In data set [2] (setting [7]), the CL stood at 0.333 ± 0.083 mL/min/kg, the Cmax is listed as 530.7 ± 120.8 ng/mL, the “MRT(0-t)” value came to 119 ± 28.7 min and the Tmax amounted to 34.8 min. Also, the Vd in data set [2] (setting [7]) is on record as 0.079 ± 0.039 L/kg. Further, the “AUC(0-t)” value in data set [2] (setting [8]) came to 966.3 ± 219.7 ng·L/mL. Moreover, the “F (oral bioavailability)” value in data set [2] worked out at 17.3%. Also, in data set [2] (i.v. 2 mg/kg in 10% PEG400), the “AUC(0-t)” value is given as 558.4 ± 8.71 ng·L/mL, the CL was determined as 0.05 ± 0.0017 mL/min/kg, the “MRT(0-t)” value is 74.1 ± 10.1 min and the Vd was determined as 0.008 ± 0.002 L/kg. The compound further returned a Water solubility in data set [3] of 8.4 µg/mL. Further, in the data set with HIV-1, the EC50 is 4 nM and the TI is given as 6225.
As for `Cc1cc(=O)oc2c3c(ccc12)OC(C)(C)[C@H](OC(=O)C12CCC(C)(C(=O)O1)C2(C)C)[C@@H]3OC(=O)C12CCC(C)(C(=O)O1)C2(C)C` (stereo partly shown) [Compound 2, 4-methyl-DCK], the bioavailability entry in data set [5] (rat, in vivo) is “poor bioavailability”. In the data set with HIV-1, the EC50 is 1.5 nM and the TI was 15,733.
In the case of `Cc1c(COC(=O)CN)c(=O)oc2c3c(ccc12)OC(C)(C)[C@H](OC(=O)[C@@]12CCC(C)(C(=O)O1)C2(C)C)[C@@H]3OC(=O)[C@@]12CCC(C)(C(=O)O1)C2(C)C` (relative stereo) [Compound 9, [3′,4′-Di-O-(S)-camphanoyl-4-methyl-(+)-cis-kellactone-3-yl]methyl 2-aminoacetate], in data set [2] (setting [7]), the CL is 0.617 ± 0.017 mL/min/kg, the Cmax was 163.6 ± 13.56 ng/mL, the “MRT(0-t)” value was 214.9 ± 18.4 min and the Tmax turned out to be 15 min. The Vd in data set [2] (setting [7]) was 0.467 ± 0.063 L/kg. For the same compound, the “AUC(0-t)” value in data set [2] (setting [8]) amounted to 384.1 ± 6.21 ng·L/mL. Also, in data set [2], the “F (oral bioavailability)” value came out at 7.5%. Also, in data set [4], the CLint came out at 1780 µL/min/mg and the T1/2 is on record as 3.90 min.
What is called half-life is how long it takes for the measured level to halve. A high value points to slow loss. `CC(C)NCC(O)COc1cccc2ccccc12` (stereo not shown) [PRO, propranolol]: the half-life at 1 μM in “in vitro” came to 20.7 min. In addition, in data set [6], the T1/2 in vivo entry was “a Reference compounds: propranolol (moderate metabolism in vivo with T1/2 of 3–5 h)”.
Turning to `Cc1c(COC(=O)CN)c(=O)oc2c3c(ccc12)OC(C)(C)[C@H](OC(=O)[C@@]12CCC(C)(C(=O)O1)C2(C)C)[C@@H]3OC(=O)[C@@]12CCC(C)(C(=O)O1)C2(C)C.Cl` (relative stereo) [Compound 13, [3′,4′-Di-O-(S)-camphanoyl-4-methyl-(+)-cis-kellactone-3-yl]methyl 2-aminoacetate hydrochloride salt], in data set [2] (setting [7]), the CL stood at 0.667 ± 0.167 mL/min/kg, the Cmax was 191.1 ± 2.48 ng/mL, the “MRT(0-t)” value is 128.2 ± 7.38 min and the Tmax amounted to 45 min. Moreover, in data set [2] (setting [7]), the Vd was 0.123 ± 0.058 L/kg. Also, in data set [2] (setting [8]), the “AUC(0-t)” value is listed as 477.8 ± 128.7 ng·L/mL. In data set [2], the “F (oral bioavailability)” value came out at 9.8%. In data set [4], this compound registered a CLint of 260 µL/min/mg and a T1/2 of 26.54 min.
In the case of `Cc1c(COC(=O)CCC(=O)O)c(=O)oc2c3c(ccc12)OC(C)(C)[C@H](OC(=O)[C@@]12CC[C@@](C)(C(=O)O1)C2(C)C)[C@@H]3OC(=O)[C@@]12CC[C@@](C)(C(=O)O1)C2(C)C` (relative stereo) [Compound 6, 4-Oxo-4-[(3′,4′-di-0-(S)-camphanoyl-4-methyl-(+)-cis-kellactone-3-yl)methoxy]butanok acid], the AUC in data set [2] (i.g. 20 mg/kg) is recorded as 157.9 ng·h/mL. Also, in data set [2] (setting [7]), the CL was found to be 1.7 ± 0.333 mL/min/kg, the Cmax came out at 80.9 ± 18.80 ng/mL, the “MRT(0-t)” value came to 159.5 ± 40.9 min and the time of peak concentration (Tmax) came to 22.8 min. For the same compound, the Vd in data set [2] (setting [7]) is recorded as 0.669 ± 0.422 L/kg. The “AUC(0-t)” value in data set [2] (setting [8]) amounted to 157.9 ± 42.94 ng·L/mL. The “F (oral bioavailability)” value in data set [2] came out at 3.3%. In data set [4], this compound returned a CLint of 200 µL/min/mg and a T1/2 of 35.27 min.

The values above are taken from article PMC3655773 (Acta pharmaceutica Sinica. B, 2012).
